Laboratory results published in ChEMBL document CHEMBL4229494, “Novel tertiary sulfonamides as potent anti-cancer agents” (Bioorg Med Chem, 2018).
≈ marks a conversion by molar mass, not a printed value.

Columns and labels:
[1] = Inhibition of Wnt3A-induced Wnt transcription (unknown origin) expressed in HEK293 cells coexpressing TK-driven Rluc after 20 to 22 hrs by super-top flash reporter gene assay; format: cell-based; details: Homo sapiens
In short: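 HEK-293 cells (DMEM, 10% FBS) were co-transfected with Super(8x)TOPflash, a Wnt3A expression vector and TK-driven Renilla luciferase. After 8 h at 37 °C, 5% CO2, cells were seeded at 25,000/well and treated at 1.6, 8, 40, 200, 1000 or 5000 nM, or with DMSO, for 20-22 h in triplicate. Firefly/Renilla luminescence was taken relative to DMSO, and IC50 was found by nonlinear regression.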

[2] = Solubility of the compound; format: physicochemical
[3] = Lipophilicity, log D of the compound at pH 3; format: physicochemical; details: buffer
[4] = Lipophilicity, log D of the compound at pH 7; format: physicochemical; details: buffer
MCF7 [5] = assay: Induction of apoptosis in human MCF7 cells after 24 hrs by caspase-Glo 3/7 reagent based luminescence assay; format: functional, cell-based; details: MCF7, 24 h
In short: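 MCF-7 cells were plated at 25,000/well (DMEM, 10% FBS) and grown 24 h, then treated at 1.6 nM–5 µM or with DMSO for 24 h. Caspase 3/7 activity was read by Caspase-Glo 3/7 luminescence. Triplicate signals relative to DMSO were analysed by nonlinear regression.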

MDA-MB-231 = assay: Antiproliferative activity against human MDA-MB-231 cells after 24 hrs by SYBR green dye based fluorescence assay; format: functional, cell-based; details: MDA-MB-231, 24 h
In short: (§1)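 Cells were plated at 500/well in DMEM/10% FBS and allowed to attach for 24 h at 37 °C, 5% CO2. They were then exposed to 1.6 nM–5 µM or DMSO. One plate was harvested every 24 h over 7 days and frozen at -20 °C. DNA was quantified by SYBR Green fluorescence (Ex495/Em535). Triplicate values relative to DMSO went to nonlinear regression for IC50.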

MCF7 [6] = assay: Antiproliferative activity against human MCF7 cells after 24 hrs by SYBR green dye based fluorescence assay; format: functional, cell-based; details: MCF7, 24 h; in short: as §1

| IC50 [1] | solubility [2] | logD [3] | logD [4] | EC50 (MCF7 [5]) | IC50 (MDA-MB-231) | IC50 (MCF7 [6]) | SMILES |
| --- | --- | --- | --- | --- | --- | --- | --- |
| 0.01 µM | 26.6 µM (≈ 9.53 µg/mL) | 1.7 | 1.7 | – | – | – | O=C1CCCN1c1ccc(S(=O)(=O)N2CCOc3ccccc32)cc1 |
| 0.017 µM | 69.6 µM (≈ 27.9 µg/mL) | 2.9 | 3 | 0.046 µM | 0.014 µM | 0.014 µM | COc1ccc2c(c1)N(C)CCN2S(=O)(=O)c1ccc(N2CCCC2=O)cc1 |
| 0.006 µM | – | – | – | 0.016 µM | 0.02 µM | 0.025 µM | COc1ccc2c(c1)CCCN2S(=O)(=O)c1ccc(N2CCCC2=O)cc1 |
| > 5 µM | – | – | – | – | – | – | O=C1CCCN1c1ccc(C(=O)N2CCCc3ccccc32)cc1 |
| 0.054 µM | – | – | – | – | – | – | O=C1CCCN1c1ccc(S(=O)(=O)N2CCCc3cc(C(F)(F)F)ccc32)cc1 |
| > 5 µM | – | – | – | > 5 µM | > 5 µM | > 5 µM | CCCN(c1ccccc1)S(=O)(=O)c1ccc(N2CCCC2=O)cc1 |
| 0.018 µM | – | – | – | 0.005 µM | 0.013 µM | 0.007 µM | CN1CCN(S(=O)(=O)c2ccc(N3CCC=N3)cc2)c2ccccc21 |
| 0.011 µM | – | – | – | – | – | – | CC1CCc2ccccc2N1S(=O)(=O)c1ccc(N2CCCC2=O)cc1 (racemic) |

Further lines, the molecule ahead of its results:

| SMILES | IC50 [1] | solubility [2] | logD [3] | logD [4] | EC50 (MCF7 [5]) | IC50 (MDA-MB-231) | IC50 (MCF7 [6]) |
| --- | --- | --- | --- | --- | --- | --- | --- |
| O=C1CCCN1c1ccc(S(=O)(=O)N2CCCC3CCCCC32)cc1 (stereo not drawn) | > 5 µM | – | – | – | – | – | – |
| CC(=O)N(C)c1ccc(S(=O)(=O)N2CCCc3ccccc32)cc1 | > 5 µM | – | – | – | – | – | – |
| CC1CN(C)c2ccccc2N1S(=O)(=O)c1ccc(N2CCCC2=O)cc1 (racemic) | 0.009 µM | 23.1 µM (≈ 8.9 µg/mL) | 3.3 | 3.6 | – | – | – |
| Cc1ccc2c(c1)CCCN2S(=O)(=O)c1ccc(N2CCCC2=O)cc1 | 0.007 µM | – | – | – | 0.061 µM | 0.017 µM | 0.015 µM |
| O=C1CCCN1c1ccc(S(=O)(=O)N2CCNc3ccccc32)cc1 | > 5 µM | – | – | – | – | – | – |
| O=S(=O)(c1ccc(-n2cncn2)cc1)N1CCCc2ccccc21 | > 5 µM | – | – | – | > 5 µM | > 5 µM | > 5 µM |
| O=C1CCCN1c1ccc(S(=O)(=O)N2CCCc3ccccc32)cc1 | 0.025 µM | 7.8 µM (≈ 2.78 µg/mL) | 2.5 | 2.5 | 0.023 µM | 0.015 µM | 0.017 µM |
